Source: ChEMBL document CHEMBL1126175, “Synthesis and antibacterial activity of new tetracyclic quinolone antibacterials” (J Med Chem, 1992)
In brackets after ≈: the same amount, converted by molar mass.

Assays:
Staphylococcus aureus [1] = test: In vitro antibacterial activity against staphylococcus aureus FDA 209P JC-1,Sa(F)(gram-positive); format: functional
Outline: (§1)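 MIC by serial 2-fold agar dilution on Mueller–Hinton agar; inoculum about 10^6 CFU/mL; MIC taken as lowest concentration preventing visible growth after 18 h at 37 °C.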

Escherichia coli [2] = test: In vitro antibacterial activity against Escherichia coli KC-14, Ec(K), (gram-negative); format: functional; outline: as §1
Enterococcus faecalis = test: In vitro antibacterial activity against Enterococcus faecalis IID 682,[…],(gram-positive); format: functional; outline: as §1
Escherichia coli [3] = test: In vitro antibacterial activity against Escherichia coli NIHJ JC-2,(gram-negative)
Pseudomonas aeruginosa [4] = test: In vitro antibacterial activity against Pseudomonas aeruginosa E-2,Pa(E),(gram-negative); format: functional; outline: as §1
Pseudomonas aeruginosa [5] = test: In vitro antibacterial activity against Pseudomonas aeruginosa IFO 3445,Pa(I),(gram-negative); format: functional; outline: as §1
[6] = test system: Staphylococcus epidermidis; test: In vitro antibacterial activity against staphylococcus epidermidis IAM 1296, (gram-positive); format: functional; outline: as §1
Klebsiella pneumoniae = test: In vitro antibacterial activity against klebsiella pneumoniae B54,Kp,(gram-negative); format: functional
Staphylococcus aureus [7] = test: In vitro antibacterial activity against staphylococcus aureus IID 803,(gram-positive); format: functional; outline: as §1
Pseudomonas aeruginosa [8] = test: The effect on systematic infection in mice infected with Pseudomonas aeruginosa E-2, administered perorally; format: functional
Escherichia coli [9] = test: In vitro antibacterial activity was measured against nalidixic acid resistant strain 7 from Escherichia coli KC-14; format: functional
Outline: (§2)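 MIC by serial 2-fold agar dilution on Mueller–Hinton agar, inoculum about 10^6 CFU/mL. Plates were incubated 37 °C for 18 h. MIC was the lowest concentration preventing visible growth.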

Escherichia coli [10] = test: In vitro antibacterial activity was measured against nalidixic acid resistant strain 2 from Escherichia coli KC-14; format: functional; outline: as §2
Escherichia coli [11] = test: In vitro antibacterial activity was measured against nalidixic acid resistant strain 3 from Escherichia coli KC-14; format: functional; outline: as §2
Escherichia coli [12] = test: In vitro antibacterial activity was measured against nalidixic acid resistant strain 4 from Escherichia coli KC-14; format: functional; outline: as §2
Escherichia coli [13] = test: In vitro antibacterial activity was measured against nalidixic acid resistant strain 6 from Escherichia coli KC-14; format: functional; outline: as §2
Staphylococcus aureus [14] = test: The effect on systematic infection in mice infected with Staphylococcus aureus IID 803, administered perorally; format: functional
Outline: (§3)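 Male ddY mice (20–22 g), five per group, received 0.5 mL bacterial dilution intraperitoneally at 35 or 500 times the 50% lethal dose. Compound was given orally 1 h postinfection, suspended in 0.5% sodium (carboxymethyl)cellulose or dissolved in sterile distilled water. Survival was scored after 1 week. Oral ED50 was reported with 95% confidence limits.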

Escherichia coli [15] = test: In vitro antibacterial activity was measured against nalidixic acid resistant strain 5 from Escherichia coli KC-14; format: functional; outline: as §2
Escherichia coli [16] = test: The effect on systematic infection in mice infected with Escherichia coli KC-14, administered perorally; format: functional; outline: as §3
Escherichia coli [17] = test: In vitro antibacterial activity was measured against nalidixic acid resistant strain 1 from Escherichia coli KC-14; format: functional; outline: as §2
Pseudomonas aeruginosa [18] = test: The effect on systematic infection in mice infected with Pseudomonas aeruginosa, administered perorally; format: functional; outline: as §3

SMILES: CN1CCN(c2c(F)cc3c(=O)c(S(=O)(=O)O)c4scc5n4c3c2OC5)CC1
- MIC (Staphylococcus aureus [1]): > 100 µg/mL
- MIC (Escherichia coli [2]): > 100 µg/mL
- MIC (Enterococcus faecalis): > 100 µg/mL
- MIC (Escherichia coli [3]): > 100 µg/mL
- MIC (Pseudomonas aeruginosa [4]): > 100 µg/mL
- MIC (Pseudomonas aeruginosa [5]): > 100 µg/mL
- MIC [6]: > 100 µg/mL
- MIC (Klebsiella pneumoniae): > 100 µg/mL
- MIC (Staphylococcus aureus [7]): > 100 µg/mL

SMILES: CC1CN(c2c(F)cc3c(=O)c(C(=O)O)c4scc5n4c3c2OC5)CCN1 (centres undefined)
- MIC (Staphylococcus aureus [1]): 0.2 µg/mL (≈ 0.514 µM)
- MIC (Escherichia coli [2]): 0.1 µg/mL (≈ 0.257 µM)
- MIC (Enterococcus faecalis): 0.78 µg/mL (≈ 2 µM)
- MIC (Escherichia coli [3]): 0.2 µg/mL (≈ 0.514 µM)
- MIC (Pseudomonas aeruginosa [4]): 0.78 µg/mL (≈ 2 µM)
- MIC (Pseudomonas aeruginosa [5]): 1.56 µg/mL (≈ 4.01 µM)
- MIC [6]: 0.78 µg/mL (≈ 2 µM)
- MIC (Klebsiella pneumoniae): 0.1 µg/mL (≈ 0.257 µM)
- MIC (Staphylococcus aureus [7]): 0.2 µg/mL (≈ 0.514 µM)

SMILES: O=C(O)c1c(=O)c2cc(F)c(N3CCOCC3)c3c2n2c(csc12)CO3
- MIC (Staphylococcus aureus [1]): 0.05 µg/mL (≈ 0.133 µM)
- MIC (Escherichia coli [2]): 0.39 µg/mL (≈ 1.04 µM)
- MIC (Enterococcus faecalis): 0.39 µg/mL (≈ 1.04 µM)
- MIC (Escherichia coli [3]): 0.39 µg/mL (≈ 1.04 µM)
- MIC (Pseudomonas aeruginosa [4]): 0.39 µg/mL (≈ 1.04 µM)
- MIC (Pseudomonas aeruginosa [5]): 1.56 µg/mL (≈ 4.14 µM)
- MIC [6]: 0.1 µg/mL (≈ 0.266 µM)
- MIC (Klebsiella pneumoniae): 0.2 µg/mL (≈ 0.531 µM)
- MIC (Staphylococcus aureus [7]): 0.05 µg/mL (≈ 0.133 µM)

SMILES: CN(C)c1c(F)cc2c(=O)c(C(=O)O)c3scc4n3c2c1OC4
- MIC (Staphylococcus aureus [1]): 0.2 µg/mL (≈ 0.598 µM)
- MIC (Escherichia coli [2]): 0.39 µg/mL (≈ 1.17 µM)
- MIC (Enterococcus faecalis): 0.78 µg/mL (≈ 2.33 µM)
- MIC (Escherichia coli [3]): 0.39 µg/mL (≈ 1.17 µM)
- MIC (Pseudomonas aeruginosa [4]): 6.25 µg/mL (≈ 18.7 µM)
- MIC (Pseudomonas aeruginosa [5]): 1.56 µg/mL (≈ 4.67 µM)
- MIC [6]: 0.1 µg/mL (≈ 0.299 µM)
- MIC (Klebsiella pneumoniae): 0.2 µg/mL (≈ 0.598 µM)
- MIC (Staphylococcus aureus [7]): 0.1 µg/mL (≈ 0.299 µM)

SMILES: CN1CCN(c2c(F)cc3c(=O)cc4scc5n4c3c2OC5)CC1
- MIC (Staphylococcus aureus [1]): > 100 µg/mL
- MIC (Escherichia coli [2]): > 100 µg/mL
- MIC (Enterococcus faecalis): > 100 µg/mL
- MIC (Escherichia coli [3]): > 100 µg/mL
- MIC (Pseudomonas aeruginosa [4]): > 100 µg/mL
- MIC (Pseudomonas aeruginosa [5]): > 100 µg/mL
- MIC [6]: > 100 µg/mL
- MIC (Klebsiella pneumoniae): > 100 µg/mL
- MIC (Staphylococcus aureus [7]): > 100 µg/mL

SMILES: O=C(O)c1c(=O)c2cc(F)c(N3CCCCC3)c3c2n2c(csc12)CO3
- MIC (Staphylococcus aureus [1]): 0.1 µg/mL (≈ 0.267 µM)
- MIC (Escherichia coli [2]): 3.13 µg/mL (≈ 8.36 µM)
- MIC (Enterococcus faecalis): 1.56 µg/mL (≈ 4.17 µM)
- MIC (Escherichia coli [3]): 0.78 µg/mL (≈ 2.08 µM)
- MIC (Pseudomonas aeruginosa [4]): 6.25 µg/mL (≈ 16.7 µM)
- MIC (Pseudomonas aeruginosa [5]): 12.5 µg/mL (≈ 33.4 µM)
- MIC [6]: 0.2 µg/mL (≈ 0.534 µM)
- MIC (Klebsiella pneumoniae): 1.56 µg/mL (≈ 4.17 µM)
- MIC (Staphylococcus aureus [7]): 0.1 µg/mL (≈ 0.267 µM)

SMILES: CN1CCN(c2c(F)cc3c(=O)c(C(=O)O)c4scc5n4c3c2OC5)CC1.Cl
- MIC (Staphylococcus aureus [1]): 0.1 µg/mL
- MIC (Escherichia coli [2]): 0.1 µg/mL
- MIC (Enterococcus faecalis): 0.39 µg/mL
- MIC (Escherichia coli [3]): 0.1 µg/mL
- MIC (Pseudomonas aeruginosa [4]): 0.78 µg/mL
- ED50 (Pseudomonas aeruginosa [8]): 17.7 mg/kg
- MIC (Pseudomonas aeruginosa [5]): 0.78 µg/mL
- MIC [6]: 0.2 µg/mL
- MIC (Escherichia coli [9]): 0.2 µg/mL
- MIC (Escherichia coli [10]): 3.13 µg/mL
- MIC (Escherichia coli [11]): 0.39 µg/mL
- MIC (Escherichia coli [12]): 0.2 µg/mL
- MIC (Escherichia coli [13]): 0.39 µg/mL
- ED50 (Staphylococcus aureus [14]): 8.1 mg/kg
- MIC (Escherichia coli [15]): 0.39 µg/mL
- ED50 (Escherichia coli [16]): 1.01 mg/kg
- MIC (Klebsiella pneumoniae): 0.1 µg/mL
- MIC (Staphylococcus aureus [7]): 0.1 µg/mL
- MIC (Escherichia coli [17]): 1.56 µg/mL

SMILES: CC1COc2c(N3CCNCC3)c(F)cc3c(=O)c(C(=O)O)cn1c23 (centres undefined)
- MIC (Staphylococcus aureus [1]): 0.39 µg/mL (≈ 1.12 µM)
- MIC (Escherichia coli [2]): 0.1 µg/mL (≈ 0.288 µM)
- MIC (Enterococcus faecalis): 1.56 µg/mL (≈ 4.49 µM)
- ED50 (Pseudomonas aeruginosa [18]): 22.9 µg/mL (≈ 65.9 µM)
- MIC (Escherichia coli [3]): 0.1 µg/mL (≈ 0.288 µM)
- MIC (Pseudomonas aeruginosa [4]): 1.56 µg/mL (≈ 4.49 µM)
- MIC (Pseudomonas aeruginosa [5]): 1.56 µg/mL (≈ 4.49 µM)
- MIC [6]: 0.78 µg/mL (≈ 2.25 µM)
- MIC (Escherichia coli [9]): 0.39 µg/mL (≈ 1.12 µM)
- MIC (Escherichia coli [10]): 6.25 µg/mL (≈ 18 µM)
- MIC (Escherichia coli [11]): 0.78 µg/mL (≈ 2.25 µM)
- MIC (Escherichia coli [12]): 0.39 µg/mL (≈ 1.12 µM)
- MIC (Escherichia coli [13]): 0.78 µg/mL (≈ 2.25 µM)
- ED50 (Staphylococcus aureus [14]): 11.5 mg/kg
- MIC (Escherichia coli [15]): 0.78 µg/mL (≈ 2.25 µM)
- ED50 (Escherichia coli [16]): 1.1 mg/kg
- MIC (Klebsiella pneumoniae): 0.1 µg/mL (≈ 0.288 µM)
- MIC (Staphylococcus aureus [7]): 0.39 µg/mL (≈ 1.12 µM)
- MIC (Escherichia coli [17]): 6.25 µg/mL (≈ 18 µM)

SMILES: Cl.O=C(O)c1cn(C2CC2)c2cc(N3CCNCC3)c(F)cc2c1=O [CIPROFLOXACIN HYDROCHLORIDE]
- MIC (Staphylococcus aureus [1]): 0.2 µg/mL
- MIC (Enterococcus faecalis): 0.78 µg/mL
- MIC (Escherichia coli [3]): 0.05 µg/mL
- MIC (Pseudomonas aeruginosa [4]): 0.78 µg/mL
- MIC (Pseudomonas aeruginosa [5]): 0.78 µg/mL
- MIC [6]: 1.56 µg/mL
- MIC (Staphylococcus aureus [7]): 0.78 µg/mL

SMILES: CCn1cc(C(=O)O)c(=O)c2cc(F)c(N3CCNCC3)nc21 [ENOXACIN]
- MIC (Staphylococcus aureus [1]): 0.78 µg/mL (≈ 2.44 µM)
- MIC (Escherichia coli [2]): 0.2 µg/mL (≈ 0.624 µM)
- MIC (Enterococcus faecalis): 3.13 µg/mL (≈ 9.77 µM)
- MIC (Escherichia coli [3]): 0.2 µg/mL (≈ 0.624 µM)
- MIC (Pseudomonas aeruginosa [4]): 1.56 µg/mL (≈ 4.87 µM)
- MIC (Pseudomonas aeruginosa [5]): 1.56 µg/mL (≈ 4.87 µM)
- MIC [6]: 3.13 µg/mL (≈ 9.77 µM)
- MIC (Klebsiella pneumoniae): 0.1 µg/mL (≈ 0.312 µM)
- MIC (Staphylococcus aureus [7]): 0.78 µg/mL (≈ 2.44 µM)

SMILES: CCn1cc(C(=O)O)c(=O)c2ccc(C)nc21 [NALIDIXIC ACID]
- MIC (Escherichia coli [9]): 100 µg/mL (≈ 431 µM)
- MIC (Escherichia coli [10]): > 1600 µg/mL
- MIC (Escherichia coli [11]): 200 µg/mL (≈ 861 µM)
- MIC (Escherichia coli [12]): 100 µg/mL (≈ 431 µM)
- MIC (Escherichia coli [13]): 100 µg/mL (≈ 431 µM)
- MIC (Escherichia coli [15]): 100 µg/mL (≈ 431 µM)
- MIC (Escherichia coli [17]): > 1600 µg/mL

SMILES: CCn1cc(C(=O)O)c(=O)c2cc(F)c(N3CCNCC3)cc21 [NORFLOXACIN]
- MIC (Staphylococcus aureus [1]): 0.39 µg/mL (≈ 1.22 µM)
- MIC (Escherichia coli [2]): 0.2 µg/mL (≈ 0.626 µM)
- MIC (Enterococcus faecalis): 1.56 µg/mL (≈ 4.89 µM)
- MIC (Escherichia coli [3]): 0.2 µg/mL (≈ 0.626 µM)
- MIC (Pseudomonas aeruginosa [4]): 1.56 µg/mL (≈ 4.89 µM)
- MIC (Pseudomonas aeruginosa [5]): 1.56 µg/mL (≈ 4.89 µM)
- MIC [6]: 3.13 µg/mL (≈ 9.8 µM)
- MIC (Klebsiella pneumoniae): 0.1 µg/mL (≈ 0.313 µM)
- MIC (Staphylococcus aureus [7]): 1.56 µg/mL (≈ 4.89 µM)
